The IC50 is the point on the concentration scale where inhibition reaches its midpoint. High values mean weaker potency, low ones greater potency. The EC50 is the midpoint of the concentration-response curve.

Each structure is given as a SMILES string.

One assay concerns CCRF-CEM. Briefly: Cytostatic activity against human CEM cells after 3 days by coulter ZI particle counting analysis. The format is functional, cell-based. The conditions noted are these: 72 h. In short, it runs like this:
(§1)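 Cells seeded in 96-well plates and grown with or without serial dilutions of compound, 2 days for L1210 and 3 days for CEM and HeLa. IC50 taken as concentration inhibiting cell proliferation by 50%.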

Another assay concerns HeLa. Briefly: Cytostatic activity against human HeLa cells after 3 days by coulter ZI particle counting analysis. Type of assay: functional, cell-based. The settings on record: 72 h. The gist of the method: as §1
The test system of another assay is L1210. Put plainly: Cytostatic activity against mouse L1210 cells after 2 days by coulter ZI particle counting analysis. The format is functional, cell-based. The settings on record: L1210, 48 h. In short, it runs like this:
as §1

The next assay concerns Human alphaherpesvirus 2. Put plainly: Antiviral activity against Herpes simplex virus 2 G infected in human HEL cells assessed as inhibition of virus-induced cytopathicity. The format is functional, organism-based. The settings on record: Human alphaherpesvirus 2, strain G. The gist of the method:
(§2)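 Confluent monolayers (HEL for HSV-1 KOS and HSV-2 G; CRFK for feline herpes virus) in 96-well plates inoculated with 100 CCID50 of virus in presence of varying compound concentrations (100, 20, 4, … μM). Cytopathicity scored when complete in untreated infected controls; EC50 = concentration inhibiting virus-induced cytopathicity by 50%.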
For orientation: Protection from cytopathic effect is a common read-out in antiviral testing.

For another assay, the system named is Felid alphaherpesvirus 1. Briefly: Antiviral activity against Feline herpesvirus infected in cat CRFK cells assessed as inhibition of virus-induced cytopathicity. The format is functional, organism-based. The conditions noted are these: Felid alphaherpesvirus 1, CRFK. In short, it runs like this:
as §2

In a further assay the test system is Human alphaherpesvirus 1. Briefly: Antiviral activity against Herpes simplex virus 1 KOS infected in human HEL cells assessed as inhibition of virus-induced cytopathicity. The format is functional, organism-based. The settings on record: Human alphaherpesvirus 1, KOS. The gist of the method:
as §2

In the case of `CCOP(=O)(Cn1cc(Cn2cnc3cc(C)c(C)cc32)nn1)OCC`, the IC50 is 97 µM in the assay on CCRF-CEM, 42 µM in the assay on HeLa and greater than 200 µM with L1210.

As to `CCOP(=O)(Cn1cc(Cn2cc(C(C)=O)c3ccccc32)nn1)OCC`, the IC50 in the assay on CCRF-CEM amounted to 2.78 µM; with HeLa, 11 µM; with L1210 it was 72 µM.

Regarding `CCOP(=O)(Cn1cc(Cn2ccccc2=O)nn1)OCC`, the IC50 in the assay on CCRF-CEM, in the assay on HeLa and in the assay with L1210 was greater than 200 µM in each case.

Regarding `CCOP(=O)(CCn1cc(Cn2ncc(=O)[nH]c2=O)nn1)OCC`, the IC50 in the assay on CCRF-CEM, with HeLa and in the assay on L1210 was greater than 200 µM throughout.

For `CCOP(=O)(CCn1cc(Cn2c(Cl)nc3c2c(=O)n(C)c(=O)n3C)nn1)OCC`, the IC50 was greater than 200 µM in the assay with CCRF-CEM, 200 µM with HeLa and greater than 200 µM in the assay on L1210.

For the compound `CCOP(=O)(CCn1cc(Cn2c(=O)c3c(ncn3C)n(C)c2=O)nn1)OCC`, the IC50 with CCRF-CEM was greater than 200 µM; in the assay on HeLa it was 159 µM; in the assay on L1210 it was greater than 200 µM.

For `CCOP(=O)(CCn1cc(Cn2cnc3c2c(=O)n(C)c(=O)n3C)nn1)OCC`, the IC50 in the assay on CCRF-CEM, with HeLa and with L1210 was greater than 200 µM each time.

For `CCOP(=O)(CCn1cc(Cn2cnc3cc(C)c(C)cc32)nn1)OCC`, the IC50 with CCRF-CEM was 23.4 µM; in the assay with HeLa, greater than 200 µM; with L1210, no less than 200 µM.

As to `CCOP(=O)(CCn1cc(Cn2cc(C(C)=O)c3ccccc32)nn1)OCC`, the results for the IC50 in the assay on CCRF-CEM, in the assay on HeLa and in the assay with L1210 were 11.4 µM, 18 µM and 197 µM, respectively.

For `CCOP(=O)(CCn1cc(Cn2ccccc2=O)nn1)OCC`, the IC50 in the assay on CCRF-CEM, in the assay on HeLa and in the assay on L1210 was greater than 200 µM throughout.

As to `CCOP(=O)(CCCn1cc(Cn2c(=O)n(C(=O)c3ccccc3)c(=O)c3ccccc32)nn1)OCC`, the values for the EC50 in the assay on Human alphaherpesvirus 2, in the assay on Felid alphaherpesvirus 1 and in the assay with Human alphaherpesvirus 1 were 17 µM, 24 µM and 17 µM, respectively. Also, the 50% inhibitory concentration (IC50) is 44 µM with CCRF-CEM, 129 µM in the assay with HeLa and greater than 200 µM in the assay on L1210.

On to `CCOP(=O)(CCCn1cc(Cn2ccc(=O)n(C(=O)c3ccccc3)c2=O)nn1)OCC`, for which the EC50 with Human alphaherpesvirus 2, in the assay on Felid alphaherpesvirus 1 and with Human alphaherpesvirus 1 was greater than 200 µM throughout. Moreover, the IC50 with CCRF-CEM, with HeLa and in the assay on L1210 was greater than 200 µM throughout.

Turning to `CCOP(=O)(Cn1cc(Cn2c(=O)n(C(=O)c3ccccc3)c(=O)c3ccccc32)nn1)OCC`, the 50% inhibitory concentration (IC50) was no less than 72 µM in the assay with CCRF-CEM, no less than 89 µM in the assay on HeLa and greater than 200 µM in the assay with L1210.

For `CCOP(=O)(Cn1cc(Cn2ncc(=O)[nH]c2=O)nn1)OCC`, the IC50 in the assay on CCRF-CEM, with HeLa and in the assay with L1210 was greater than 200 µM throughout.

In the case of `CCOP(=O)(Cn1cc(Cn2c(Cl)nc3c2c(=O)n(C)c(=O)n3C)nn1)OCC`, the IC50 in the assay on CCRF-CEM, in the assay with HeLa and in the assay with L1210 was greater than 200 µM throughout.

Turning to `CCOP(=O)(Cn1cc(Cn2c(=O)c3c(ncn3C)n(C)c2=O)nn1)OCC`, the IC50 was greater than 200 µM with CCRF-CEM, no less than 149 µM with HeLa and greater than 200 µM with L1210.

In the case of `CCOP(=O)(Cn1cc(Cn2cnc3c2c(=O)n(C)c(=O)n3C)nn1)OCC`, the IC50 in the assay on CCRF-CEM, with HeLa and in the assay with L1210 was greater than 200 µM throughout.

These data come from ChEMBL document CHEMBL3085765, “The synthesis, antiviral, cytostatic and cytotoxic evaluation of a new series of acyclonucleotide analogues with a 1,2,3-triazole linker” (Eur J Med Chem, 2013).
